Drawing on ChEMBL document CHEMBL1138091, “Privileged structure based ligands for melanocortin-4 receptors--aliphatic piperazine derivatives” (Bioorg Med Chem Lett, 2006), this text covers Ki for 27 compounds.

Chain of Melanocortin receptor 4 (P32245 whole entry): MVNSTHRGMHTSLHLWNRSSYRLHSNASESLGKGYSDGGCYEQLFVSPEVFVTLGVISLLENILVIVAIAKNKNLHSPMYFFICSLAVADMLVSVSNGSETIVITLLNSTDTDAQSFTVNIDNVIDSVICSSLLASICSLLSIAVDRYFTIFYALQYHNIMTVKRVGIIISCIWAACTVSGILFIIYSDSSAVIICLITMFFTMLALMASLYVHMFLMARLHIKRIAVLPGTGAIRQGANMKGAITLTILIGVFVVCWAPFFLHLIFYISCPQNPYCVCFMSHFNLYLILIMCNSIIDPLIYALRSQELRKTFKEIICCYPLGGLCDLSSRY

In the assay the target is Melanocortin receptor 4 (Homo sapiens, UniProt P32245). The assay is described as follows: Inhibition of [125I]NDP-alpha-MSH binding to human MC4R transfected in HEK293 cells. It counts as cell-based. Summed up:
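Competition binding against ¹²⁵I-NDP-α-MSH on HEK293 cells stably expressing human MC4 receptor; affinity taken from inhibition of radioligand binding. Each value is the mean of at least two determinations, with the binding assay's average error given as 15%.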
Compound `CCN(CC)CC(C1CCCCC1)N1CCN(C(=O)[C@@H](Cc2ccc(Cl)cc2)NC(=O)CC2Cc3ccccc3N2)CC1` (stereo in doubt; 28b) came in with a Ki of 5 nM. Take `CCN(CC(C1CCCCC1)N1CCN(C(=O)[C@@H](Cc2ccc(Cl)cc2)NC(=O)n2cc3ccccc3c2)CC1)S(C)(=O)=O` (some centres not stated): the affinity corresponds to a Ki of 7 nM. On to `CCN(CC(C1CCCCC1)N1CCN(C(=O)[C@@H](Cc2ccc(Cl)cc2)NC(=O)CC2Cc3ccccc3N2)CC1)C(C)=O` (stereo in doubt; 35), for which the Ki came to 8 nM. For `CCN(CC(C1CCCCC1)N1CCN(C(=O)[C@@H](Cc2ccc(Cl)cc2)NC(=O)CC2Cc3ccccc3N2)CC1)S(C)(=O)=O` (stereo in doubt; 34a), the affinity, expressed as Ki, was 6 nM.

On to `CCN(CC)CC(C)N1CCN(C(=O)[C@@H](Cc2ccc(Cl)cc2)NC(=O)[C@H]2Cc3ccccc3CN2)CC1` (some centres not stated), for which the affinity corresponds to a Ki of 3430 nM.

For `CCN(CC)CC(C1CCCCCC1)N1CCN(C(=O)[C@@H](Cc2ccc(Cl)cc2)NC(=O)[C@H]2Cc3ccccc3CN2)CC1` (some centres not stated), the Ki was 13 nM.

In the case of `CCN(CC)CC(CC1CCCCC1)N1CCN(C(=O)[C@@H](Cc2ccc(Cl)cc2)NC(=O)CC2Cc3ccccc3N2)CC1` (some centres not stated), the Ki turned out to be 5 nM. Regarding `CC(C)CC(CC(C)C)N1CCN(C(=O)[C@@H](Cc2ccc(Cl)cc2)NC(=O)CC2Cc3ccccc3N2)CC1` (some centres not stated), the Ki was found to be 18 nM. With `CCN(CC)CC(C1CCCCC1)N1CCN(C(=O)[C@@H](Cc2ccc(Cl)cc2)NC(=O)CC2Cc3ccccc3N2)CC1` (stereo in doubt; 28), the Ki came out at 3 nM.

For `O=C(CC1Cc2ccccc2N1)N[C@H](Cc1ccc(Cl)cc1)C(=O)N1CCN(C(CN2C(=O)CCC2=O)C2CCCCC2)CC1` (stereo in doubt; 36a), the inhibition constant (Ki) worked out at 10 nM. For the compound `O=C(CC1Cc2ccccc2N1)N[C@H](Cc1ccc(Cl)cc1)C(=O)N1CCN(C(CN2C(=O)CCC2=O)C2CCCCC2)CC1` (stereo in doubt; 36), the Ki came out at 10 nM. Consider `CCN(CC(C1CCCCC1)N1CCN(C(=O)[C@@H](Cc2ccc(Cl)cc2)NC(=O)CC2Cc3ccccc3N2)CC1)C(C)=O` (stereo in doubt; 35a), for which the Ki was determined as 2 nM.

Compound `CCN(CC(C1CCCCC1)N1CCN(C(=O)[C@@H](Cc2ccc(Cl)cc2)NC(=O)CC2Cc3ccccc3N2)CC1)S(C)(=O)=O` (stereo in doubt; 34) yielded a Ki of 3 nM. To `O=C(CC1Cc2ccccc2N1)N[C@H](Cc1ccc(Cl)cc1)C(=O)N1CCN(C(CC2CCCCC2)CN2CCOCC2)CC1` (some centres not stated) belongs 10 nM. The compound `O=C(CC1Cc2ccccc2N1)N[C@H](Cc1ccc(Cl)cc1)C(=O)N1CCN(C(C2CCCCC2)C2CCCCC2)CC1` (some centres not stated) yielded a Ki of 35 nM. Consider `CC(C)CC(C1CCCCC1)N1CCN(C(=O)[C@@H](Cc2ccc(Cl)cc2)NC(=O)CC2Cc3ccccc3N2)CC1` (some centres not stated), for which the inhibition constant Ki was determined as 54 nM. Consider `CCN(CC)CC1(N2CCN(C(=O)[C@@H](Cc3ccc(Cl)cc3)NC(=O)[C@H]3Cc4ccccc4CN3)CC2)CCCC1`, for which the affinity, expressed as Ki, was 70 nM. Turning to `CCN(CC)CC(C1CCCCC1)N1CCN(C(=O)[C@@H](Cc2ccc(Cl)cc2)NC(=O)CC2Cc3ccccc3N2)CC1` (stereo in doubt; 28a), the affinity, expressed as Ki, was 3 nM. With `O=C(CC1Cc2ccccc2N1)N[C@H](Cc1ccc(Cl)cc1)C(=O)N1CCN(C(CN2C(=O)CCC2=O)C2CCCCC2)CC1` (stereo in doubt; 36b), the Ki was 18 nM. For `CCN(CC)CC(C1CCCCC1)N1CCN(C(=O)[C@@H](Cc2ccc(Cl)cc2)NC(=O)[C@H]2Cc3ccccc3CN2)CC1` (some centres not stated), the affinity corresponds to a Ki of 4 nM.

`CCN(CC)CC(CC1CCCCC1)N1CCN(C(=O)[C@@H](Cc2ccc(Cl)cc2)NC(=O)[C@H]2Cc3ccccc3CN2)CC1` (some centres not stated) displayed a Ki of 13 nM.

`CCN(CC)CC(C1CCCC1)N1CCN(C(=O)[C@@H](Cc2ccc(Cl)cc2)NC(=O)[C@H]2Cc3ccccc3CN2)CC1` (some centres not stated) displayed a Ki of 4 nM. Regarding `CCN(CC)C(=O)C(C1CCCCC1)N1CCN(C(=O)[C@@H](Cc2ccc(Cl)cc2)NC(=O)CC2Cc3ccccc3N2)CC1` (some centres not stated), the Ki came out at 148 nM. In turn, `CCN(CC)CC(c1ccccc1F)N1CCN(C(=O)[C@@H](Cc2ccc(Cl)cc2)NC(=O)[C@H]2Cc3ccccc3CN2)CC1` (some centres not stated) showed an inhibition constant (Ki) of 20 nM. For the compound `O=C(CC1Cc2ccccc2N1)N[C@H](Cc1ccc(Cl)cc1)C(=O)N1CCN(C(CC2CCCCC2)CC2CCCCC2)CC1` (some centres not stated), the affinity corresponds to a Ki of 326 nM. Regarding `CCN(CC(C1CCCCC1)N1CCN(C(=O)[C@@H](Cc2ccc(Cl)cc2)NC(=O)CC2Cc3ccccc3N2)CC1)C(C)=O` (stereo in doubt; 35b), the affinity corresponds to a Ki of 3 nM.

In turn, `CS(=O)(=O)NCC(C1CCCCC1)N1CCN(C(=O)[C@@H](Cc2ccc(Cl)cc2)NC(=O)CC2Cc3ccccc3N2)CC1` (some centres not stated) returned a Ki of 26 nM.

What is called Ki is the equilibrium dissociation constant of an inhibitor or competing ligand from its target. Higher therefore signals weaker binding.
